Source: PubChem (several laboratories)
An excerpt weighted towards active compounds, which were near 1.3% of everything screened.
EBV gp42 block: Epstein-Barr virus gp42 inhibitors, primary screen, biochemical, uHTS, fluorescence polarization. inhibition, % (tested at 21.74 µM). Glycoprotein 42 (Epstein-Barr virus (strain AG876)), Q1HVG2. Fluorescence polarization binding assay, mP read-out. AID 1085, 2008. actives 0.42% (n = 220,000); in the data active means inhibition above about 50%
Target sequence (Q1HVG2 whole entry, looked up): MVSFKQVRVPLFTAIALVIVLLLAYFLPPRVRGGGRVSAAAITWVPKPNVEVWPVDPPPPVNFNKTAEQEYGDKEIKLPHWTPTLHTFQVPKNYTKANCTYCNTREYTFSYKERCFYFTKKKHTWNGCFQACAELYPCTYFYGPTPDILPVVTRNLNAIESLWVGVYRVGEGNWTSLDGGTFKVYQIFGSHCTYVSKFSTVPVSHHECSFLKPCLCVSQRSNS
T cell modulator: modulators of CD8 T cell-vesicle binding, primary screen, mouse 2C CD8+ T cells, flow cytometry; 2C CD8+ T cell-vesicle binding; hits give low values; response (vesicle binding), % at 7 µM; actives 0.068% (n = 330,000); AID 2052, 2009;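 active means response, share of CD8 T cells binding vesicles, and their 90th percentile fluorescence all below set limits, cut at about 80% in these data, passing the limit was not always enough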;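 further: values below 100% mean blocked vesicle binding to the CD8+ T cells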
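Assay system: 2C TCR transgenic mouse naive CD8+ T cells, MACS-purified | Read-out: CD8+ gate FL2 mean fluorescence as % of same-row positive control | Signal: High-throughput flow cytometry with anti-B7-1 and anti-CD8 staining | Timing: Binding step 1.5 h, 37 °C, antibody labelling 20 min, ice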
MEX-5 binding: MEX-5 zinc finger RNA-binding disruptors – biochemical, C. elegans, fluorescence polarization, MLPCN library, primary screen; Zinc finger protein mex-5 (Caenorhabditis elegans), Q9XUB2; MEX-5/FITC-TCR2 RNA binding; hits give low values; activity score (negative = inhibition of binding), % at 10 µM; AID 1832, 2009; actives 0.38% (n = 300,000);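 active means inhibition past about -25% in most replicates, and total fluorescence under double the plate's negative control median, limit read from the data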;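 further: 0% = DMSO and -100% = 5 µM competing unlabeled TCR2 RNA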
Target sequence (Q9XUB2 whole entry, looked up): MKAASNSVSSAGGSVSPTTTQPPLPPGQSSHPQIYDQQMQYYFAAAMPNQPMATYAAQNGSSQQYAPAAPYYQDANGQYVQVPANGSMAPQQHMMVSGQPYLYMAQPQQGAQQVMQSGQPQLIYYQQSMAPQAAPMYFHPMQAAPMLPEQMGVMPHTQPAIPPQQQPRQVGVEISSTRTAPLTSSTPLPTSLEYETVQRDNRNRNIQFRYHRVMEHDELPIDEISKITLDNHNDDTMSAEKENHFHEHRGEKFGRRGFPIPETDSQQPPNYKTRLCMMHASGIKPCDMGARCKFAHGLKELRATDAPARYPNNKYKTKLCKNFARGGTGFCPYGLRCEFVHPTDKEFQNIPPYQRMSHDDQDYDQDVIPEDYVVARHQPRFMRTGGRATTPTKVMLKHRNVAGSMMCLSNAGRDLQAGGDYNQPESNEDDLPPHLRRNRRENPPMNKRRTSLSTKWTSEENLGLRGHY
Keap1-Nrf2 PPI: Keap1-Nrf2 protein-protein interaction inhibitors, primary screen, biochemical, fluorescence polarization, single point; Kelch-like ECH-associated protein 1 (Homo sapiens), Q14145; Keap1 Kelch-Nrf2 peptide fluorescence polarization, 1536-well; inhibition, % at 9.4 µM; actives 0.15% (n = 340,000); AID 504523, 2011; in the data active means inhibition above about 12%;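 further: human Keap1 Kelch domain with fluorescein labeled Nrf2 9mer peptide probe; 0% = neutral control wells and 100% = peptide positive control; higher means more block of Keap1 binding to Nrf2 peptide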
GRK2 inh: compounds blocking aptamer binding on GRK2 – biochemical, human GRK2, bead flow cytometry, HTS, primary screen | Beta-adrenergic receptor kinase 1 (Homo sapiens), P25098 | actives 0.59% (n = 330,000) | FAM-aptamer displacement from GRK2 | inhibition of aptamer binding, % at 10 µM | AID 488847, 2010;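 active means inhibition of aptamer binding above 40%, roughly 3 SD of noise, on plates passing a quality check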;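 further: median bead fluorescence of bound FAM aptamer so fluorescent compounds give negative values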
LANA DNA inh: inhibitors of KSHV C-LANA binding to DNA, primary screen, biochemical, fluorescence polarization, FAM-LBS DNA, MBP-C-LANA, single point; Kaposi's sarcoma herpesvirus LANA C-terminal domain (residues 932-1162) DNA binding; inhibition, % at 9 µM; actives 0.078% (n = 340,000); AID 504423, 2011;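 active means highest replicate inhibition at or above 60% at 9 µM, even if other replicates fall short; inactive means all replicates below 60% inhibition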;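 further: 0% = neutral control wells and 100% = 4 µM acridine orange control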
GRK2 inh confirm: GRK2 aptamer-displacing inhibitors, retest, confirmation, biochemical, cherry pick 1, bead flow cytometry; shares compounds with GRK2 inh; bead-bound GRK2, FAM-aptamer displacement; aptamer displacement, % at 10 µM; actives 4% (n = 2,000); AID 504451, 2011;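 active means aptamer displacement above 40%, near three times the noise of non-fluorescent compounds, on plates passing quality checks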;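 further: negative values mostly reflect intrinsic compound fluorescence rather than true enhancement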
Aptamer quench 1: fluorescent aptamer quenching in GRK2 counter-screen dose response. Fluorescent RNA aptamer beads, flow cytometry; hits give high values. 110 tested, under 10 active. fluorescence change (kMESF span), kMESF (concentration not given with the values). AID 504521. shares compounds with GRK2 inh;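 active means compounds whose bead fluorescence drops by more than 37 kMESF across the dose range, marking them as dye quenchers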
FAM quench CP1: counter-screen for GRK2 aptamer inhibitors: fluorescent aptamer quenchers | fluorescence response (% of DMSO), % at 10 µM | AID 504580 | 2,000 tested, under 10 active | shares compounds with GRK2 inh | Carboxyfluorescein RNA aptamer on beads, flow cytometry quenching; hits give low values;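 active means compounds that quench the bead-bound fluorescent RNA probe, cutting fluorescence to under half of the solvent control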;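 further: counterscreen run without GRK2 so only probe quenching by compound is measured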
GRK2 confirm 2: GRK2 aptamer-displacing inhibitors, hit retest, confirmation, biochemical, cherry pick 2, bead flow cytometry | bead-bound GRK2, FAM-aptamer displacement | inhibition of aptamer binding, % at 10 µM | 360 tested, under 10 active | shares compounds with GRK2 inh;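 active means inhibition of aptamer binding above 40%, about triple the noise seen with nonglowing compounds, on plates passing quality control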;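 further: negative values mostly come from compounds that fluoresce themselves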
FAM quench SP: counter-screen for GRK2 binding hits: quenchers of fluorescent RNA aptamer; AID 588494; shares compounds with GRK2 inh; 360 tested, under 10 active; fluorescence response vs DMSO, % at 10 µM; carboxyfluorescein RNA aptamer beads, flow cytometry quenching; hits give low values;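 active means response vs DMSO under 50%, meaning signal dropped by over half, treated as fluorescence quencher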;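 further: labelled aptamer on streptavidin beads without GRK2 as a quench counter-screen; 100% = bead fluorescence of DMSO wells and lower means quenching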
The depositor's hits bear a star.

Screening COCCNC(=S)NN(c1ccccc1)c1ccccc1 returned EBV gp42 block -1, T cell modulator 267, MEX-5 binding -2, Keap1-Nrf2 PPI -1, GRK2 inh 0 and LANA DNA inh 0.
`CCn1c(=O)c(C(=O)NNC(=O)c2ccc(Cl)cc2Cl)c(O)c2ccccc21` gave T cell modulator inactive, MEX-5 binding 1, Keap1-Nrf2 PPI -10, GRK2 inh 1 and LANA DNA inh -1.
Screening CN1CCc2c(sc(NC(=O)Cc3ccccc3)c2C(N)=O)C1 returned T cell modulator 560, MEX-5 binding -2, Keap1-Nrf2 PPI 3, GRK2 inh 0 and LANA DNA inh 1.
For O=C1CN(C(=O)c2ccccc2F)c2ccccc2N1 the results were EBV gp42 block -13, T cell modulator 789, MEX-5 binding -1, Keap1-Nrf2 PPI -3, GRK2 inh 48*, LANA DNA inh 0, GRK2 inh confirm 1 and FAM quench CP1 96.
`CCOC(=O)c1cc2c(C)n(-c3ccc(N(C)C)cc3)c(C)c2cc(C(=O)OCC)c1=O` gave EBV gp42 block 0, T cell modulator 438, MEX-5 binding 0, Keap1-Nrf2 PPI -4, GRK2 inh 69*, LANA DNA inh 0, GRK2 inh confirm 0 and FAM quench CP1 103.
For Cc1ccc2c(c1)c1nnc(SCC(=O)N3CCN(c4ccc(F)cc4)CC3)nc1n2CC(=O)O the results were EBV gp42 block -17, T cell modulator 118, MEX-5 binding 1, Keap1-Nrf2 PPI -2, GRK2 inh 100*, LANA DNA inh 1, GRK2 confirm 2 2 and FAM quench SP 99.
Screening Cc1nnc(SCc2ccc(CC(=O)O)cc2)o1 returned EBV gp42 block -6, T cell modulator 256, MEX-5 binding -1, Keap1-Nrf2 PPI -7, GRK2 inh 54*, LANA DNA inh 1, GRK2 inh confirm 3 and FAM quench CP1 102.
COc1cccc(CN2CCN(Cc3cccc(Br)c3)CC2)c1OC was read as T cell modulator 171, MEX-5 binding 0, Keap1-Nrf2 PPI 3, GRK2 inh 55*, LANA DNA inh -3, GRK2 inh confirm 1 and FAM quench CP1 98.
`O=c1oc2ccccc2cc1-c1csc(Cc2nc(-c3ccc(Br)cc3)cs2)n1` gave EBV gp42 block -28, T cell modulator 124, MEX-5 binding 1, Keap1-Nrf2 PPI 1, GRK2 inh 2 and LANA DNA inh 0.
`Cc1cc(NC(=O)Nc2ccc3c(ccn3C)c2)sn1` gave T cell modulator 457, MEX-5 binding 0, Keap1-Nrf2 PPI 2, GRK2 inh 0, LANA DNA inh -9, GRK2 inh confirm 0 and FAM quench CP1 99.
COc1ccc(Cl)cc1N1C(=O)[C@@H]2C(c3cccc(OC)c3OC)=NO[C@@H]2C1=O was read as EBV gp42 block -18, T cell modulator 265, MEX-5 binding -2, Keap1-Nrf2 PPI 3, GRK2 inh 6, LANA DNA inh 0, GRK2 confirm 2 8 and FAM quench SP 102.
O=C(NCCc1ccccc1)c1oc2ccccc2c1COc1ccccc1 was read as EBV gp42 block 5, T cell modulator 383, MEX-5 binding 2, Keap1-Nrf2 PPI -6, GRK2 inh 69*, LANA DNA inh -1, GRK2 inh confirm -4 and FAM quench CP1 98.
For Cc1cccc(N2CC(C(=O)Nc3ccc(N4CCOCC4)cc3)CC2=O)c1C (stereo unspecified) the results were T cell modulator 379, Keap1-Nrf2 PPI -3, GRK2 inh 0 and LANA DNA inh 0.
Screening CCc1ccc[n+](-c2[nH]c(=O)sc2/C=N/N=C(\N)[O-])c1 returned EBV gp42 block -15, T cell modulator 375, MEX-5 binding -3, Keap1-Nrf2 PPI 0, GRK2 inh 0 and LANA DNA inh -1.
`CC(C)(C)Cc1nnc(NS(=O)(=O)c2ccc([N+](=O)[O-])cc2)s1` gave T cell modulator 494, MEX-5 binding 1, Keap1-Nrf2 PPI 1, GRK2 inh 57*, LANA DNA inh 0, GRK2 inh confirm -1 and FAM quench CP1 97.
CCOCCCNC(=O)CS(=O)(=O)Cc1nc(-c2cccc(OC)c2)oc1C was read as EBV gp42 block 0, T cell modulator 579, MEX-5 binding 2, Keap1-Nrf2 PPI -2, GRK2 inh 56*, LANA DNA inh 2, GRK2 inh confirm 2 and FAM quench CP1 100.
Screening Cc1cc(OCC(=O)N2CCC[C@@H]2C(=O)O)c2c(C)c(C)c(=O)oc2c1 returned T cell modulator 555, MEX-5 binding 0, Keap1-Nrf2 PPI -3, GRK2 inh 0 and LANA DNA inh 1.
COc1ccc(S(=O)(=O)N(C)Cc2ccc3c(c2)OCCO3)cc1 was read as T cell modulator 70, Keap1-Nrf2 PPI -3, GRK2 inh 42*, LANA DNA inh -1, GRK2 inh confirm -3 and FAM quench CP1 100.
Screening CC(C)c1cc(C(=O)NC2CCCc3c2cnn3-c2ccccc2F)no1 (stereo unspecified) returned T cell modulator 492, MEX-5 binding -4, Keap1-Nrf2 PPI 3, GRK2 inh 69*, LANA DNA inh -1, GRK2 inh confirm 4 and FAM quench CP1 97.
